# Laboratory results published in ChEMBL document CHEMBL4190389, “Synthesis and activity of di- or trisubstituted N-(phenoxyalkyl)- or N-{2-[2-(phenoxy)ethoxy]ethyl}piperazine derivatives on the central nervous system” (Bioorg Med Chem Lett, 2018).
# Activity calls are given as the source filed them. The rule behind the calls is not given here.
# What was measured:
# [1] = target: 5-hydroxytryptamine receptor 7 (Homo sapiens, UniProt P34969); test: Displacement of [3H]LSD from recombinant human 5-HT7 receptor expressed in CHO cell membranes at 10^-5 M after 60 mins by liquid scintillation counting method
# Chain of 5-hydroxytryptamine receptor 7 (P34969 whole entry): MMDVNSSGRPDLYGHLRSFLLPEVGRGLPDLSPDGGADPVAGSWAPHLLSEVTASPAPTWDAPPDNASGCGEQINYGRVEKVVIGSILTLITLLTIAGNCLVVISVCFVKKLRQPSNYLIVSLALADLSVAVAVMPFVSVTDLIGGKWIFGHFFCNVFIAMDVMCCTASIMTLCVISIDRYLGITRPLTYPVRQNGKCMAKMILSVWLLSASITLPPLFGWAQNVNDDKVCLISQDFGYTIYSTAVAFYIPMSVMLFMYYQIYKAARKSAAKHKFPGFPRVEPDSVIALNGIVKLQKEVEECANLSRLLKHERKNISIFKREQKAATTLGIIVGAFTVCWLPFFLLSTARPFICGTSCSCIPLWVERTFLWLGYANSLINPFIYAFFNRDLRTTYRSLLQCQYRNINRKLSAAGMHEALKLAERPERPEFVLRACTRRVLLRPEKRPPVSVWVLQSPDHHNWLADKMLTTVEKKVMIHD
# [2] = target: T1, 5-hydroxytryptamine receptor 1A (Homo sapiens, UniProt P08908); test: Displacement of [3H]8-OH-DPAT from recombinant human 5-HT1A receptor expressed in HEK293 cell membranes after 60 mins by liquid scintillation counting method
# T1 sequence (P08908 whole entry): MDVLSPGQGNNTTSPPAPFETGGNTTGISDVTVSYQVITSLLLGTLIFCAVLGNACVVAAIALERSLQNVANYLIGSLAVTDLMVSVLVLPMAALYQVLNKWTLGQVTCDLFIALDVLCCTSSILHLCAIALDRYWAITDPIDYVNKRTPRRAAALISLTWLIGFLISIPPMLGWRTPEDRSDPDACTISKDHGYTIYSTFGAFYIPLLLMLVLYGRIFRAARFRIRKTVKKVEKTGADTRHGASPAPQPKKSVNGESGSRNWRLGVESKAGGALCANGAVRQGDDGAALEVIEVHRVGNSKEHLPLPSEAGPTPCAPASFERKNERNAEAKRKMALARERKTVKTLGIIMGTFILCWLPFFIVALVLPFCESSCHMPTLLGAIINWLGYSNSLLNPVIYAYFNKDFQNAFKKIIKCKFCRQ
# Mus musculus [3] = test: Antidepressant-like activity in Albino Swiss CD-1 mouse assessed as immobility time at 10 mg/kg, ip administered 30 mins prior to test measured for last 4 mins of 6 mins observation by forced swim test (reference value: 153.9 to 201.9 secs); format: functional
# [4] = target: T2, Alpha-1A adrenergic receptor (Homo sapiens) (UniProt P35348); test: Displacement of [3H]prazosin from recombinant human alpha1 adrenoceptor expressed in CHO cell membranes at 10^-5 M after 30 mins by liquid scintillation counting method
# T2 sequence (whole entry): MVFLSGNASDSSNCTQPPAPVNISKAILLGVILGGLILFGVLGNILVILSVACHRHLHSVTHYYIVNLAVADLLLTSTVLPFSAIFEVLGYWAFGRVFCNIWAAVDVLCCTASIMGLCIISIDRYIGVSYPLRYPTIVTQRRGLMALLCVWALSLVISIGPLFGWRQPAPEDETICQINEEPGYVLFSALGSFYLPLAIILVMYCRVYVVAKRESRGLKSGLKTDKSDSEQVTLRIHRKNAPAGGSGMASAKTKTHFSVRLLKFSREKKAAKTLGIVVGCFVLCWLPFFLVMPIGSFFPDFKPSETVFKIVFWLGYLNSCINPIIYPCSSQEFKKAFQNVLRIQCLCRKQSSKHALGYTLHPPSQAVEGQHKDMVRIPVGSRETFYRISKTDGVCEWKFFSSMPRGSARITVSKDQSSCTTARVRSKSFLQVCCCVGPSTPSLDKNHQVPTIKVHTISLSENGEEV
# [5] = Neurotoxicity in ip dosed Albino Swiss CD-1 mouse assessed as minimum dose required to induce motor impairment treated 30 mins prior to test by rotarod test; format: toxicity, organism-based; details: in vivo
# [6] = Protection index, ratio of TD50 for motor impairment in ip dosed Swiss albino CD-1 mouse to ED50 for protection against 50 Hz current-induced seizures in ip dosed Swiss albino CD-1 mouse; format: toxicity, organism-based, Swiss CD-1; details: in vivo, read-out: Ratio TD50/ED50
# Mus musculus [7] = test: Anticonvulsant activity in ip dosed Albino Swiss CD-1 mouse assessed as dose required to protect against 50 Hz current-induced seizure; format: functional; details: Swiss CD-1, ip
# Mus musculus [8] = test: Antidepressant-like activity in Albino Swiss CD-1 mouse assessed as immobility time at 20 mg/kg, ip administered 30 mins prior to test measured for last 4 mins of 6 mins observation by forced swim test (reference value: 153.9 to 201.9 secs); format: functional
# Mus musculus [9] = test: Anxiolytic-like activity in Albino Swiss CD-1 mouse assessed as increase in number of punished crossings at 5 mg/kg, ip administered for 30 mins prior to test measured for 1 min by four-plate test; format: functional, organism-based
# Method in brief: (§1)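 Four-plate test in mice, i.p., 30 min before test; vehicle 0.9% NaCl; doses 1.25–10 mg/kg; number of punished crossings counted; mean ± SEM, n = 8–10 mice per group; ANOVA F statistics.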
# Mus musculus [10] = test: Antidepressant-like activity in Albino Swiss CD-1 mouse assessed as immobility time at 5 mg/kg, ip administered 30 mins prior to test measured for last 4 mins of 6 mins observation by forced swim test (reference value: 153.9 to 201.9 secs); format: functional
# Mus musculus [11] = test: Anxiolytic-like activity in Albino Swiss CD-1 mouse assessed as increase in number of punished crossings at 2.5 mg/kg, ip administered for 30 mins prior to test measured for 1 min by four-plate test; format: functional, organism-based; method in brief: as §1
# Mus musculus [12] = test: Toxicity in Albino Swiss CD-1 mouse assessed as effect on locomotory activity at 1.25 to 5 mg/kg, ip administered for 30 mins prior to test measured for 1 min; format: organism-based; details: in vivo
# Mus musculus [13] = test: Toxicity in Albino Swiss CD-1 mouse assessed as death at 100 mg/kg, ip; format: organism-based; details: in vivo
# Method in brief: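 Deaths counted in mice during maximal electroshock (MES) seizure testing after i.p. dosing, 6 mice per dose (3 or 1 at some top doses); recorded as number dead/number tested alongside protection and rotarod motor impairment (10 rpm); untreated control group included.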
# [14] = target: 5-hydroxytryptamine receptor 6 (Homo sapiens, UniProt P50406); test: Displacement of [3H]LSD from recombinant human 5-HT6 receptor expressed in CHO cells cell membranes at 10^-5 M after 60 mins by liquid scintillation counting method
# Chain of 5-hydroxytryptamine receptor 6 (P50406 whole entry): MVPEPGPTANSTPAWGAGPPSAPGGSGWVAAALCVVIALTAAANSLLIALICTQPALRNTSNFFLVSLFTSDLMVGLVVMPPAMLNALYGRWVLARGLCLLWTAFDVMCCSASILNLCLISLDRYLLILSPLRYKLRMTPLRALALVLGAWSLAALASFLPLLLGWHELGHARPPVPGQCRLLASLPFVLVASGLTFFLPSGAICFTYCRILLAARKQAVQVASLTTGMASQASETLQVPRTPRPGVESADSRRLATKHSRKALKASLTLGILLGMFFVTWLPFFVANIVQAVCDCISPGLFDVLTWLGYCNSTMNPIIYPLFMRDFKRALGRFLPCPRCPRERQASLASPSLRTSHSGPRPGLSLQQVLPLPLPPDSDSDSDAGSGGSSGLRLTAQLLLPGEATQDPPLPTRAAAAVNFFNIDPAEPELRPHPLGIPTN
# [15] = target: 5-hydroxytryptamine receptor 2A (Homo sapiens, UniProt P28223); test: Binding affinity to 5-HT2A receptor (unknown origin)
# Chain of 5-hydroxytryptamine receptor 2A (P28223 whole entry): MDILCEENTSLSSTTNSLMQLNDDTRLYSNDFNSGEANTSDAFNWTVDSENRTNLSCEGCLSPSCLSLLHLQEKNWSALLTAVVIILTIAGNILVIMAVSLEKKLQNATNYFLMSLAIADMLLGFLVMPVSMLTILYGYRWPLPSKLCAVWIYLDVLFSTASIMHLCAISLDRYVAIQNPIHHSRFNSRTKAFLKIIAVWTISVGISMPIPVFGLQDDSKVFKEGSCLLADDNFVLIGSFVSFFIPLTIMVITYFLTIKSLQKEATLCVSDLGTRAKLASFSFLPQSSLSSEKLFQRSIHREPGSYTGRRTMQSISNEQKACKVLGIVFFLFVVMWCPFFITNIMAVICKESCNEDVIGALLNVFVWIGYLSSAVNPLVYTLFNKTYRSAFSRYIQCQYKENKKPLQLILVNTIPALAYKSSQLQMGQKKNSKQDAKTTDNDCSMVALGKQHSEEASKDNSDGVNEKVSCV
# D(2) dopamine receptor = D(2) dopamine receptor (Homo sapiens, UniProt P14416); test: Binding affinity to D2 receptor (unknown origin)
# Chain of D(2) dopamine receptor (P14416 whole entry): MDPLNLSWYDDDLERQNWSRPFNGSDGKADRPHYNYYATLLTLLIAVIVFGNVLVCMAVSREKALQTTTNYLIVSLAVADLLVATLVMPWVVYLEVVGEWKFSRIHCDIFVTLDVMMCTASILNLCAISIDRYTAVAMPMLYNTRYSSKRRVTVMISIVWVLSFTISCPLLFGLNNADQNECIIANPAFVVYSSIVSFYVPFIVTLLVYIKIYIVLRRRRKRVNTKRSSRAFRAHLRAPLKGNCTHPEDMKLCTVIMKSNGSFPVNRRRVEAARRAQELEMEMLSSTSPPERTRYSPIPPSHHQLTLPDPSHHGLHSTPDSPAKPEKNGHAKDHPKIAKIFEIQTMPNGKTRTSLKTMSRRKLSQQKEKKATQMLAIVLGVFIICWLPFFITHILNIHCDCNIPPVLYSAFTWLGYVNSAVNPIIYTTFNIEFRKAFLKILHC
# [16] = target: T3, Adrenergic receptor alpha-1 (Rattus norvegicus, UniProt P15823+P23944+P43140); test: Displacement of [3H]prazosin from rat cerebral cortex adrenergic receptor alpha1 by liquid scintillation counting method
# T3 sequence (P15823 whole entry): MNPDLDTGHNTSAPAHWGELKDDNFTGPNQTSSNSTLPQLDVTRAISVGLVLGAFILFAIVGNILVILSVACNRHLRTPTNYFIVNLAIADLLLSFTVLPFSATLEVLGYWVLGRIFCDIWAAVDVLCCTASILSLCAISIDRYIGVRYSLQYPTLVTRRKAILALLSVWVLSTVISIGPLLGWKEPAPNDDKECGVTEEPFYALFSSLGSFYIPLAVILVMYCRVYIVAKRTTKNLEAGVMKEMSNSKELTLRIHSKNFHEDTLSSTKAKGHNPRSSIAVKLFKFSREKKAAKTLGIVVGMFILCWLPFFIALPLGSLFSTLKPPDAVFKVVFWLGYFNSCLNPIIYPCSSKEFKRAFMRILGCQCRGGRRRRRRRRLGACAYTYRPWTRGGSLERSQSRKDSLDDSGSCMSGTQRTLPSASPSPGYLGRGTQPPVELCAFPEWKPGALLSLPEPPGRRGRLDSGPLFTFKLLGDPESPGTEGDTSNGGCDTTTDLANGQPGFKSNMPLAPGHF
# T3 sequence (P23944 whole entry): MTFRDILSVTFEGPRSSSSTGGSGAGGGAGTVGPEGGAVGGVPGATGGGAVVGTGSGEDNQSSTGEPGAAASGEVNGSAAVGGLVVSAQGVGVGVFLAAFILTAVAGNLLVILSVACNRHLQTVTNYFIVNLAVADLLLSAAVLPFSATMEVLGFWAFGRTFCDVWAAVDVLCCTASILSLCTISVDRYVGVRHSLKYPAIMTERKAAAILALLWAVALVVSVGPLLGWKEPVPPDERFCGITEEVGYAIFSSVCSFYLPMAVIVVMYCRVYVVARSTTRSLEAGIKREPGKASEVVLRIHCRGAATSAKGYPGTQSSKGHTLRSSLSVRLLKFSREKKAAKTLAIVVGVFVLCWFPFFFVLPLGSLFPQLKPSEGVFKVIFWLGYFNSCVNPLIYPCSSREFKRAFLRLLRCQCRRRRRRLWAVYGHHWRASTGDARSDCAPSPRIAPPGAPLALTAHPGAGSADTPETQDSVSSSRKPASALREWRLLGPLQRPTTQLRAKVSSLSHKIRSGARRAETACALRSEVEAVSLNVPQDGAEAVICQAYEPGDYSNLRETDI
# T3 sequence (P43140 whole entry): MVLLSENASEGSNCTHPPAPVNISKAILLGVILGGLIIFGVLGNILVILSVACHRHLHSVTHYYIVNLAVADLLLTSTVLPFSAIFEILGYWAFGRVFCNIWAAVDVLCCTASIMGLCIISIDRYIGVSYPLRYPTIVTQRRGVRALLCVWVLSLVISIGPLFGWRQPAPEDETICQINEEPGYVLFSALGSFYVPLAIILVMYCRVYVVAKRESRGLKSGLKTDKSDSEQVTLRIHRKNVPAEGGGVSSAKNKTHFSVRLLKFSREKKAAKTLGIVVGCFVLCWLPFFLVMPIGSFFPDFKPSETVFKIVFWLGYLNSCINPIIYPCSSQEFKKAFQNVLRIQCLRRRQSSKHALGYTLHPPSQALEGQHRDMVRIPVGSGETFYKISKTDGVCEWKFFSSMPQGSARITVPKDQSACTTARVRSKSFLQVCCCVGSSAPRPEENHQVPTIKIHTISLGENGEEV
Ki [15],Ki (D(2) dopamine receptor),Ki [16],SMILES,inhibition [1],Ki [2],Time (Mus musculus [3]),inhibition [4],TD50 at 0.5 h [5],selectivity ratio [6],ED50 (Mus musculus [7]),Time (Mus musculus [8]),Activity (Mus musculus [9]),Time (Mus musculus [10]),Activity (Mus musculus [11]),Activity (Mus musculus [12]),Activity (Mus musculus [13]),inhibition [14]
,,,Cc1cc(C)c(OCCN2CCN(CCOCCO)CC2)c(C)c1.Cl.Cl,inactive,3170 nM,135.3 s,inactive,85.3 mg/kg,1.88,45.4 mg/kg,128 s,Active,152.5 s,Active,Non-Toxic,Non-Toxic,inactive
50 nM,378 nM,300 nM,OCCOCCN1CCN(C(c2ccccc2)c2ccc(Cl)cc2)CC1 (configuration not stated) [HYDROXYZINE],,,,,,,,,,,,,,
